Test results reported in the M2OR odorant receptor database.
Changes are numbered by the printed parent chain.

Legend:
Settings in all cases: stereoisomer not certain
[1] = system: T1, O5AP2 A105T
T1 sequence (whole entry): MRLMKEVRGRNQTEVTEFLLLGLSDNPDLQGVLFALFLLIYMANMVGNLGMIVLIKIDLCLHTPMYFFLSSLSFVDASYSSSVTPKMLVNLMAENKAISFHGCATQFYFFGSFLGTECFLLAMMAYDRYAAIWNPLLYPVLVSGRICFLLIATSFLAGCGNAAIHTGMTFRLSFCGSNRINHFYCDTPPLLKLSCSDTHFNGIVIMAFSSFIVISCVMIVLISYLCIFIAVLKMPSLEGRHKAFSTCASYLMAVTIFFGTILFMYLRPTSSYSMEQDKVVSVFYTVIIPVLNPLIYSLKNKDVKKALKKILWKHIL
In short: (§1)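 Whether a receptor–molecule pair is responsive (active) rests on the original authors' judgment that its measured signal was statistically different from baseline. Pairs without that judgment are non-responsive (inactive). Sources used varied assay methods, commonly transient luciferase assays in mammalian cell lines.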

[2] = system: T2, O5AU1
T2 sequence (whole entry): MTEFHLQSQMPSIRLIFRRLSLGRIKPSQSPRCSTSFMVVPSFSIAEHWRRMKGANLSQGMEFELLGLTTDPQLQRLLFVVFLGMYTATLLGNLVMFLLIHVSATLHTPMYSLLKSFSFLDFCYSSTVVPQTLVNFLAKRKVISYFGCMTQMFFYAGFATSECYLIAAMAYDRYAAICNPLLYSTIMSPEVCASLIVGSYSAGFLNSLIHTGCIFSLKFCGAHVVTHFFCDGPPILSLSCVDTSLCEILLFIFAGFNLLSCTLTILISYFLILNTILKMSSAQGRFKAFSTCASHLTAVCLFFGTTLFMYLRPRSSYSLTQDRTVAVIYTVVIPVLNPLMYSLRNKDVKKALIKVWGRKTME
In short: as §1

[3] = system: T3, O5H14
T3 sequence (whole entry): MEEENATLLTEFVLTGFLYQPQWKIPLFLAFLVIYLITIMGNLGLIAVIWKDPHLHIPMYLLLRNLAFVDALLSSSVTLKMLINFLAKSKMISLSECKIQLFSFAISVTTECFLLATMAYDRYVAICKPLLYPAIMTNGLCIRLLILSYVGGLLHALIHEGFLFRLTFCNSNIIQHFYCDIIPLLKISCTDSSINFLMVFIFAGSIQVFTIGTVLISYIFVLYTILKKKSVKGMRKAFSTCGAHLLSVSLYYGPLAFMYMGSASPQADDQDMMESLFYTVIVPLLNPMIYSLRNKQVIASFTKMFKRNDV
In short: as §1

[4] = system: T4, O5H15 V108I S148T T167S
T4 sequence (whole entry): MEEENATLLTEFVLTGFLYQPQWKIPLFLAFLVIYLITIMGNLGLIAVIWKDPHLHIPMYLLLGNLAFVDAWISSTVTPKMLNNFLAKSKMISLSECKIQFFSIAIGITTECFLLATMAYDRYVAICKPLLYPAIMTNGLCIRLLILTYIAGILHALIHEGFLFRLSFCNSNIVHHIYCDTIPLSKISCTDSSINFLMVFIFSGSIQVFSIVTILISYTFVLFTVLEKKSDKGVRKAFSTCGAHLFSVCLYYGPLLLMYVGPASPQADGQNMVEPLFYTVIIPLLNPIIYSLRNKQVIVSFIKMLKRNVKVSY
In short: as §1

[5] = system: T5, O6C65 T222A
T5 sequence (whole entry): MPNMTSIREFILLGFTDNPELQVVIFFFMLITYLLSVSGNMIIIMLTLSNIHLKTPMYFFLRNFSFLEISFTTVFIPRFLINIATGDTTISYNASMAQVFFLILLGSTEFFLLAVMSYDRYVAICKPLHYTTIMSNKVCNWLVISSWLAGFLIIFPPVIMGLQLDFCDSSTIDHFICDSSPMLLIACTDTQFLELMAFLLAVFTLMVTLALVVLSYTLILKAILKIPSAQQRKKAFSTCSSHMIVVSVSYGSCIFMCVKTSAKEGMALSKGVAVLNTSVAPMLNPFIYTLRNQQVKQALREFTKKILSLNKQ
In short: as §1

[6] = system: T6, O6C70 L181P
T6 sequence (whole entry): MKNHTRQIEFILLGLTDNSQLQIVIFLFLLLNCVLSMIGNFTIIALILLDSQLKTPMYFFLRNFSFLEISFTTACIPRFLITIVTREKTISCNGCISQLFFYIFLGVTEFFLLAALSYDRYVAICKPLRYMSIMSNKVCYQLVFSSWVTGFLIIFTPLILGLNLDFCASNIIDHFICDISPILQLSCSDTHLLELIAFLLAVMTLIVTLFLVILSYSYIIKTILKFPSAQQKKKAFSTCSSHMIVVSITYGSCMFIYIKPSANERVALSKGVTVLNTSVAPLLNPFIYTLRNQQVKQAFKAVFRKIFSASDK
In short: as §1

[7] = system: T7, O7E24 S193F P242S
T7 sequence (whole entry): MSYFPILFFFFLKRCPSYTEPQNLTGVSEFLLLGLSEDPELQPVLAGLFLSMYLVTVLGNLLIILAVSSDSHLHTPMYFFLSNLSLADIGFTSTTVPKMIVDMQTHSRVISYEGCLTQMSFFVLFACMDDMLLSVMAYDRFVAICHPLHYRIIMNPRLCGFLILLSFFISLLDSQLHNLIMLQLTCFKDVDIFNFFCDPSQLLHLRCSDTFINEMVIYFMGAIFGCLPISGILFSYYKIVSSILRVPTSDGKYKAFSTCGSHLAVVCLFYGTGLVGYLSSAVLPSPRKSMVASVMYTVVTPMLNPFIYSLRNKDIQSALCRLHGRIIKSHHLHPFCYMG
In short: as §1

[8] = system: T8, O7E24
T8 sequence (whole entry): T7 sequence (whole entry) with F193S
In short: as §1

[9] = biological target: T9, OR10A2 (Homo sapiens) (UniProt Q9H208)
T9 sequence (whole entry): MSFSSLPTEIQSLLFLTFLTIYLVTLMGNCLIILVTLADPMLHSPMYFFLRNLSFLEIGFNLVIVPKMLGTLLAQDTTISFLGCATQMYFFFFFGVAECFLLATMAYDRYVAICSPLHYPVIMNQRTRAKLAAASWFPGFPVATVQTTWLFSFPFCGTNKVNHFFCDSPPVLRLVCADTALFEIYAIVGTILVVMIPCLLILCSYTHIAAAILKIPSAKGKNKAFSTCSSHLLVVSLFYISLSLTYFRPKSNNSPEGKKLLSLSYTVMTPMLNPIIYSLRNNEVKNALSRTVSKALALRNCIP
In short: as §1

[10] = biological target: T10, OR10A3 (Homo sapiens) (UniProt P58181)
T10 sequence (whole entry): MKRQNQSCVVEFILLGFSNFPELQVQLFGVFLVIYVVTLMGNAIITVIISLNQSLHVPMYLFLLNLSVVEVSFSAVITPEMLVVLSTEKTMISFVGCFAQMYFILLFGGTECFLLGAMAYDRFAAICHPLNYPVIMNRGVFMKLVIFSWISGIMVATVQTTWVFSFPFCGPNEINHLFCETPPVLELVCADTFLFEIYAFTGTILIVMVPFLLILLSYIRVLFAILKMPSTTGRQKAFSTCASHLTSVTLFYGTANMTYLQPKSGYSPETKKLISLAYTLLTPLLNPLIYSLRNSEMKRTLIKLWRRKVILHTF
In short: as §1

[11] = biological target: T11, OR10A4 (Homo sapiens) (UniProt Q9H209)
T11 sequence (whole entry): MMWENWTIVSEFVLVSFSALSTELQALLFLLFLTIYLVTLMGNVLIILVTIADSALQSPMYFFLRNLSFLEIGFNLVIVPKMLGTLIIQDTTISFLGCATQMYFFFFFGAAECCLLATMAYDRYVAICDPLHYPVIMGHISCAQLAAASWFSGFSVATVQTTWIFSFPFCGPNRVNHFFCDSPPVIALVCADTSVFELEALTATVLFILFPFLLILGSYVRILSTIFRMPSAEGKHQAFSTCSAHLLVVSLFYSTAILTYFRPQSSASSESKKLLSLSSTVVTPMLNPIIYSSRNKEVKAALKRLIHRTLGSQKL
In short: as §1

[12] = biological target: T12, OR10A5 (Homo sapiens) (UniProt Q9H207)
T12 sequence (whole entry): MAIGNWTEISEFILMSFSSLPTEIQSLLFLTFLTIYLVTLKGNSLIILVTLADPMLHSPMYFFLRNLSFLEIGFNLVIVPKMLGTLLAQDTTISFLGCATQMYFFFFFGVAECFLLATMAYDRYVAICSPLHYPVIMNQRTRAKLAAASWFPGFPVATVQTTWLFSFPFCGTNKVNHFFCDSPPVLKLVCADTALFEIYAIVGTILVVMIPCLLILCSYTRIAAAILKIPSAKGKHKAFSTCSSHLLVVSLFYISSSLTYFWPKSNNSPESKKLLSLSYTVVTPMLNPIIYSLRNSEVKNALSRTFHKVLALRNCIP
In short: as §1

[13] = biological target: T13, OR10A6 (Homo sapiens) (UniProt Q8NH74)
T13 sequence (whole entry): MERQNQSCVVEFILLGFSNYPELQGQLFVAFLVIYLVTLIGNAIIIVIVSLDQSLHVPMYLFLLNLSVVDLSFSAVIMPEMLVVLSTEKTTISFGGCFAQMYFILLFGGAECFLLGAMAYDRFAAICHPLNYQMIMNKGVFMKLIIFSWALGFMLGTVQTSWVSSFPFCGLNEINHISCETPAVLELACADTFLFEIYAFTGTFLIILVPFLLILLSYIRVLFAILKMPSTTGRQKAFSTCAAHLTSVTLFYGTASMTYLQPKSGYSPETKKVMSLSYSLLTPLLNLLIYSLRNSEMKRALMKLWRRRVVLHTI
In short: as §1

[14] = biological target: T14, OR10A7 (Homo sapiens) (UniProt Q8NGE5)
T14 sequence (whole entry): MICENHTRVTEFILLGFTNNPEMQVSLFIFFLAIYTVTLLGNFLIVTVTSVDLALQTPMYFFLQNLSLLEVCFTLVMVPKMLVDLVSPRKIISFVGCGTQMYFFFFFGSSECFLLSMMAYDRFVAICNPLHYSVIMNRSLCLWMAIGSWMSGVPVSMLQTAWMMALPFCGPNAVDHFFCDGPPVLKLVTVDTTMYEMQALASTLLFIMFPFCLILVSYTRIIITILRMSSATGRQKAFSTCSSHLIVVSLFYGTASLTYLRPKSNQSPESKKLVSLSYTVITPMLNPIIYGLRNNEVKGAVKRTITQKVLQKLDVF
In short: as §1

[15] = biological target: T15, OR10AD1 (Homo sapiens) (UniProt Q8NGE0)
T15 sequence (whole entry): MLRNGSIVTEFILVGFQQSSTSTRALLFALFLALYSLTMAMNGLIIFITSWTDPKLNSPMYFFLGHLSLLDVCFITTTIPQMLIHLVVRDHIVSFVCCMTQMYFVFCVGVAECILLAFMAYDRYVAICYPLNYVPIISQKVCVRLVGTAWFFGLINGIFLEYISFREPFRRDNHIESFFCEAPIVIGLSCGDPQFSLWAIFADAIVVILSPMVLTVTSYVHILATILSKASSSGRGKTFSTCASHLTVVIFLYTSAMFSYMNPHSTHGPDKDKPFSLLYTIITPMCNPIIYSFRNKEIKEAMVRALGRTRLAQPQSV
In short: as §1

[16] = biological target: T16, OR10AG1 (Homo sapiens) (UniProt Q8NH19)
T16 sequence (whole entry): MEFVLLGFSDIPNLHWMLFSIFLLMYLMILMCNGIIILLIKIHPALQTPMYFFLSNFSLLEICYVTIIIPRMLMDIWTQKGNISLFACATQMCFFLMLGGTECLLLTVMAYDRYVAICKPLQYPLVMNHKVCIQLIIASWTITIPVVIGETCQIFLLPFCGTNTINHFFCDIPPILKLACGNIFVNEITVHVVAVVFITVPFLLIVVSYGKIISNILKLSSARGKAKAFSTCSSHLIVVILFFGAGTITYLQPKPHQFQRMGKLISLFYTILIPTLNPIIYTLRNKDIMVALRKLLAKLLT
In short: as §1

[17] = biological target: T17, OR10C1 (Homo sapiens) (UniProt Q96KK4)
T17 sequence (whole entry): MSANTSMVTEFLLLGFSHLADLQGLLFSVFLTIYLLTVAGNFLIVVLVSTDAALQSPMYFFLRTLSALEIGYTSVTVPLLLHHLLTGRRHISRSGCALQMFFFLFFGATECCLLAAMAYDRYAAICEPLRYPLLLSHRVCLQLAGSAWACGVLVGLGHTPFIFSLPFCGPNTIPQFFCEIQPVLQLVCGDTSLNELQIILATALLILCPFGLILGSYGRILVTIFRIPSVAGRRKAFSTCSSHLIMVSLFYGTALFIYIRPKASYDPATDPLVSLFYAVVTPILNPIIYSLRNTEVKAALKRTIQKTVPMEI
In short: as §1

[18] = biological target: T18, OR10D3 (Homo sapiens) (UniProt Q8NH80)
T18 sequence (whole entry): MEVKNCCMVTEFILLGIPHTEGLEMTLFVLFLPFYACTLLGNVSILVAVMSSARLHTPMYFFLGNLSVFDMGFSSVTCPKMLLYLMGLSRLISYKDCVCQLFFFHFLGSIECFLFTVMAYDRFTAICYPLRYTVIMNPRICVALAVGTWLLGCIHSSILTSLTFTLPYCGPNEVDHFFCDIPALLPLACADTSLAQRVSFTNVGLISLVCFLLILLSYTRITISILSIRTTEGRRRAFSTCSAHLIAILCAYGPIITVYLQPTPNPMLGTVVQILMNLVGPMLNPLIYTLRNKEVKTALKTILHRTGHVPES
In short: as §1

Measured: odorant receptor agonist call;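 also: active if original authors judged signal statistically different from baseline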

CC1=C(O)C(=O)C(C)O1 (stereo not drawn)
inactive: all assays above
